Autophagy mod: autophagy modulators in MEF cells, primary screen, imaging, high-content, MEF GFP-LC3. calls only at 10 µM (by protocol). MEF GFP-LC3 puncta imaging; test concentration mostly 10 µM. 0.98% of 190,000 active. AID 463193, 2010;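 active means percentage of spot-positive cells more than 3 SD above its plate mean, without a fluorescence outlier flag or 80% toxicity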
ABCG2 inh: ABCG2 efflux pump inhibitors, primary screen, multiplex with ABCB1, IgMXP3 cells, flow cytometry | Broad substrate specificity ATP-binding cassette transporter ABCG2 (Homo sapiens), Q9UNQ0 | JC-1 efflux | inhibition, % at 6.6 µM | 0.1% of 190,000 active | AID 1325, 2008;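 active means inhibition above 80%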
Target sequence (Q9UNQ0 whole entry, looked up): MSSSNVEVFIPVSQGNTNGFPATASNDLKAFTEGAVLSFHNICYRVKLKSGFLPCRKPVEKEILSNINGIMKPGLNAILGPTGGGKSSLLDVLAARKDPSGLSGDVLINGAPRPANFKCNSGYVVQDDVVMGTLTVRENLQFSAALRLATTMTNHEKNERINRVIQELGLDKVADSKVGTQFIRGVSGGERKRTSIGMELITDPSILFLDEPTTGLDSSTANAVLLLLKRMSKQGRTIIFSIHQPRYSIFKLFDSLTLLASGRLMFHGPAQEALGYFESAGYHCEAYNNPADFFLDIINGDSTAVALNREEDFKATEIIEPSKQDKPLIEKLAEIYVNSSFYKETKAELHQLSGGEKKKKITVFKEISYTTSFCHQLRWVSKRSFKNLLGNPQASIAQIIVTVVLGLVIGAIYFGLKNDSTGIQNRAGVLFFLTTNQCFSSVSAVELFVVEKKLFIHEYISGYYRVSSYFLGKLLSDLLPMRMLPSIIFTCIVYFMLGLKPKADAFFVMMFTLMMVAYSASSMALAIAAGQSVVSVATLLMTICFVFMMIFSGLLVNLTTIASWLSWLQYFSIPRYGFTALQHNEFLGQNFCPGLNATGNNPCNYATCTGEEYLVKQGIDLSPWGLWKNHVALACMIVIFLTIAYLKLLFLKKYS
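Test system: IgMXP3 (ABCG2) plus far-red-tagged CCRF-Adr (ABCB1) cells / Amount: 3 million cells/mL in well / Reagent: JC-1 transporter substrate / Timing: 10 min compound exposure, 25 °C / Signal: flow cytometry, 530 nm JC-1 signal / Read-out: percent efflux inhibition, scaled nicardipine 100% to DMSO 0% / Benchmarks: nicardipine as high control, DMSO as low control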
SDO1 yeast rescue: growth rescue of sdo1-depleted yeast, primary screen, S. cerevisiae, bone marrow failure model; S. cerevisiae sdo1-depleted JHY4D growth rescue, OD600 30 h; stronger effect = higher value; pdr5 snq2 efflux-pump mutant strain; AID 817, 2007; 0.21% of 140,000 active; z-score at 10 µM;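 active means z-score above 3 at both the 24 hr and the 30 hr optical density reads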
Ins promoter up: insulin promoter activators in MIN6 cells, imaging, high-content screening, mouse beta cells | MIN6 insulin promoter-GFP reporter; stronger effect = higher value | z-score at 5 µM | 0.3% of 190,000 active;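 active means z-score above 3 at 5 µM with at least 500 cells counted in the well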
ROMK primary: ROMK potassium channel modulators, primary screen, cell-based, thallium flux, MLSMR library | B-score at 10 µM | ATP-sensitive inward rectifier potassium channel 1 (Homo sapiens), P48048 | Tet-inducible ROMK, thallium flux fluorescence; actives lie on both sides | AID 1918, 2009 | 2% of 130,000 active;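 active means signal ratio slope over the read window, or its plate-corrected B-score, at least 3 SD from the plate mean, either direction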;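 further: B-score of the F/F0 ratio slope over 7 to 12 s after thallium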
ABCB1 block: ABCB1 efflux pump inhibitors, primary screen, cell-based, multiplex, flow cytometry, ABCG2 counter-screen; CCRF-Adr cells, JC-1 efflux; inhibition, % at 6.6 µM; 0.067% of 190,000 active; in the data active means inhibition above about 40%;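 further: higher value means more JC-1 retained so stronger ABCB1 efflux block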
Of the large screens only hits and unclear results are named; the others gave an inactive call. Sampled rows, rich in hits. Any-hit rate of the full collection: about 2.3%.

COc1ccc(-c2csc3nc(C(C)C)oc(=O)c23)cc1OC	none (no result: SDO1 yeast rescue)
COc1cc(Cl)c(C)cc1NC(=O)CN(C)Cc1cccc(OC)c1OC	Ins promoter up 3.4 (no result: SDO1 yeast rescue)
COc1ccc(CC(=O)Nc2nn(C)c3nc4c(C)cccc4cc23)cc1	none (no result: Autophagy mod, ABCG2 inh, SDO1 yeast rescue, ABCB1 block)
Cc1cc(NS(=O)(=O)c2ccc(NC(=O)c3ccco3)cc2)no1	Autophagy mod active (no result: ROMK primary)
Cc1csc(SCC(=O)Nc2cccc3nsnc23)n1	none (no result: ROMK primary)
CN(C(=O)CCc1nc(-c2ccccc2F)no1)c1ccccc1	none (no result: SDO1 yeast rescue)
CCN(C(=S)NC(=O)c1ccccc1Br)C1CCCCC1	ROMK primary 6.9
C=CCNC(=O)C1CCN(S(=O)(=O)c2ccc(Br)cc2)CC1	Ins promoter up 3.1
Cc1cccc(NC(=O)Nc2ccc(C#N)cc2)n1	Ins promoter up 3.4 (no result: ROMK primary)
CCOc1ccccc1Nc1nc2ccccc2n1C(C)C	none (no result: SDO1 yeast rescue)
N#C/C(=C\c1cccnc1)C(=O)Nc1ccc(C(=O)O)cc1	none (no result: SDO1 yeast rescue)
Cc1c(C(=O)OC2CCCC2)[nH]c2c1C(=O)CC(c1ccco1)C2 (stereo not drawn)	Autophagy mod active (no result: ROMK primary)
Cc1cc(C)cc(C(=O)N2CC(=O)Nc3ccccc32)c1	Autophagy mod active
Cc1nonc1NC(=O)CSc1nc2c(C)cccc2cc1C#N	Autophagy mod active (no result: SDO1 yeast rescue, Ins promoter up)
Cc1ccsc1C(=O)N1CC(=O)Nc2ccccc21	none
O=C(COC(=O)CC1c2ccccc2CCN1S(=O)(=O)c1ccc(F)cc1)Nc1ccccc1 (stereo not drawn)	none
CCc1ccc(N(CC(=O)Nc2ccccc2C(=O)N2CCOCC2)S(C)(=O)=O)cc1	none
Cc1cccc2cc(C#N)c(N3CCN(C)CC3)nc12	none
Cn1cccc1Cc1nnc(SCC(=O)Nc2nc3ccccc3s2)n1CCc1ccccc1	Autophagy mod active (no result: ROMK primary)
CCOC(=O)c1c(NC(=O)CN2C(=O)NC(C)(c3ccccc3)C2=O)sc(C)c1C (stereo not drawn)	Autophagy mod active
O=C1S/C(=C\c2ccc(N3CCOCC3)o2)C(=O)N1Cc1ccc(F)cc1	ABCG2 inh 107 (no result: Ins promoter up, ROMK primary)
Cc1ccc(-c2ccc(/C=C3\SC(N4CCOCC4)=NC3=O)o2)cc1	Autophagy mod active (no result: SDO1 yeast rescue)
COc1nc(N/N=C/c2ccc(-c3ccccc3[N+](=O)[O-])o2)nc(N2CCOCC2)n1	none
Cc1nn(-c2ccccc2)c(C)c1/C=N/NC(=O)CSc1nc2ccccc2c(=O)n1-c1ccc(Br)cc1	none (no result: ROMK primary)
Cc1nc(-c2cn[nH]c2-c2ccc(O)cc2O)cs1	ROMK primary -3.1
CCOC(=O)c1sc(NC(=O)CSc2ccccn2)c(C#N)c1C	none (no result: ROMK primary)
Cc1cc(C)c(NC(=O)COc2ccccc2C(=O)Nc2ccc3c(c2)oc2ccccc23)c(C)c1	Autophagy mod active
CSC(=S)N/N=C(\C)c1ccccc1	ROMK primary 10 (no result: SDO1 yeast rescue)
NC(=S)N/N=C/c1coc2ccc(F)cc2c1=O	none (no result: Autophagy mod, ABCG2 inh, SDO1 yeast rescue, ABCB1 block)
CCOc1ccc(-n2cc(C(=O)Nc3ccc(Cl)cn3)c3cc(OC)c(OC)cc3c2=O)cc1	Autophagy mod active
Cc1ccc(C(=O)NCCn2c(N)c(C#N)c3nc4ccccc4nc32)cc1	Ins promoter up 4.1
O/N=C/c1cc(Br)ccc1OCc1ccc(F)cc1	none (no result: ABCG2 inh, SDO1 yeast rescue, Ins promoter up, ROMK primary, ABCB1 block)
CC(C)Cn1nc(NC(=O)c2cccs2)c2cc3ccccc3nc21	none (no result: Autophagy mod, ABCG2 inh, SDO1 yeast rescue, ROMK primary, ABCB1 block)
Cc1cc(C)c2nc(SCC(=O)N3CC(=O)Nc4ccccc43)c(C#N)cc2c1	Autophagy mod active (no result: Ins promoter up, ROMK primary)
O=c1cc(-c2cccs2)oc2ccc(Cl)cc12	none (no result: ROMK primary)
CCOC(=O)c1nc2sc3c(c2c(=O)[nH]1)CCCC3	none
Cc1cc(C)c(S(=O)(=O)/N=C2/C=C(Sc3ncn[nH]3)C(=O)c3ccccc32)cc1C	ROMK primary -4.9
COc1ccc(CCNC(=O)Cn2c(=O)n(-c3ccc(F)cc3)c(=O)c3sccc32)cc1OC	none (no result: SDO1 yeast rescue)
Cc1ccc(NC(=O)NNC(=O)c2snnc2C)cc1	none (no result: SDO1 yeast rescue)
C=CCN1C(=O)N/C(=C/c2ccc(N3CCOCC3)o2)C1=O	ROMK primary -3.8
Fc1ccc(NC(=S)NCCN2CCOCC2)cc1	none (no result: SDO1 yeast rescue)
CCN(CC)CCCC(C)Nc1c2ccc(Cl)cc2nc2ccc(OC)cc12 (stereo not drawn)	Ins promoter up 12 (no result: Autophagy mod, SDO1 yeast rescue, ROMK primary, ABCB1 block)
COc1ccc(-c2csc(NC(=O)CSc3nc(SC)ns3)n2)cc1	none
CCC(=O)Nc1c(C)ccc2nsnc12	none (no result: ROMK primary)
COC(=O)c1[nH]c2c(c1C)C(=O)CC(c1ccccc1)C2 (stereo not drawn)	Autophagy mod active (no result: ROMK primary)
Nc1nc(COc2ccc(F)cc2Cl)nc(N2CCCCC2)n1	none (no result: SDO1 yeast rescue)
Cc1cccc(OCCn2c(NC(=O)c3ccco3)nc3ccccc32)c1	Autophagy mod active (no result: ROMK primary)
CS(=O)(=O)N1CCC(Oc2ccccc2C(=O)N2CCN(CC3CC3)CC2)CC1	none (no result: SDO1 yeast rescue, Ins promoter up)
O=C(c1ccccc1)N(Cc1ccc2c(c1)OCO2)Cc1nc2ccccc2c(=O)[nH]1	ROMK primary 3.2
CC1c2ccsc2CCN1C(=O)NC(=O)c1ccc(Cl)cc1 (stereo not drawn)	none (no result: Autophagy mod, ABCG2 inh, SDO1 yeast rescue, ROMK primary, ABCB1 block)
C#CC(C)(CC)NC(=O)c1cc2cccc(CC=C)c2oc1=O (stereo not drawn)	none (no result: SDO1 yeast rescue, Ins promoter up)
CCOc1cc(N2CCOCC2)c(OCC)cc1NC(=O)c1ccc(OCc2c(C)noc2C)c(OC)c1	none
CC(C(=O)NC1CCCC1)N(Cc1ccc2c(c1)OCO2)C(=O)c1snc(C(N)=O)c1N (stereo not drawn)	Autophagy mod active (no result: ROMK primary)
Cc1ccc(/C=C2/NC(=O)N(Cc3ccccc3F)C2=O)s1	Autophagy mod active (no result: SDO1 yeast rescue)
O=C(c1ccccc1Cl)N(Cc1ccc(Br)cc1)N1C(=O)CCCC1=O	none (no result: SDO1 yeast rescue, ROMK primary)
C[C@@H]1CN(Cc2nc(-c3cccs3)no2)C[C@H](C)O1	Autophagy mod active (no result: SDO1 yeast rescue)
COc1ccccc1C(=O)NC1CCCCCCC1	Autophagy mod active (no result: Ins promoter up)
COc1ccc(-c2nc3scc(-c4ccc(OC)c(OC)c4)c3c(=O)o2)cc1	Autophagy mod active
CC1CCc2cc(F)ccc2N1C(=O)c1ccc2c(c1)OCO2 (stereo not drawn)	Autophagy mod active
CC(=O)Cc1nsc(NC(=O)c2ccc(-c3cccc(C(F)(F)F)c3)o2)n1	Autophagy mod active (no result: ROMK primary)
CCC(=O)Nc1ccc(C(=O)Nc2cccc(C)n2)cc1	none (no result: SDO1 yeast rescue, Ins promoter up, ROMK primary)
CCC(C)n1c(=S)[nH]c2c(sc3ccc([N+](=O)[O-])cc32)c1=O (stereo not drawn)	ROMK primary 5.3
Cc1c2ccccc2nc2c(F)c(N(C)C)c(F)c(F)c12	Autophagy mod active (no result: ROMK primary)
CC(C)N(Cc1ccccc1)C(=S)NC(=O)C1(C)CC1(Cl)Cl (stereo not drawn)	ROMK primary 5.1 (no result: SDO1 yeast rescue)
COc1ccc2[nH]c(CN3CCC(CO)(CCOc4ccccc4)CC3)c(C)c2c1	Autophagy mod active (no result: SDO1 yeast rescue, Ins promoter up)
Cc1ccsc1C(C(=O)NC(C)(C)C)N(C(=O)c1csnn1)c1ccccc1 (stereo not drawn)	none (no result: SDO1 yeast rescue)
